Laboratory results published in PMC9810488 (Translational and Clinical Pharmacology, 2022).
Read-outs that look alike come from different tables or passages of the source.

Tests used:
[1] = format: in vivo, human; settings: sitagliptin 100 mg single oral dose, plasma
Outline: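 Healthy Korean adults (≥19 years, BMI 18.0–30.0 kg/m2) took a single 100 mg oral tablet with 150 mL water in randomized periods, washout ≥7 days. Heparinized blood was drawn predose and 15 min–48 h postdose, centrifuged 3,000 rpm, 10 min, 4°C, and plasma stored at −70°C. Assay was LC-MS/MS, positive-ion ESI. Noncompartmental: Cmax observed, AUCinf by linear-up log-down trapezoidal rule. ABCB1 genotyped by TaqMan allelic discrimination.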

[2] = cited from earlier work
[3] = cited from earlier work; remark: listed apart in the source

Compound | Sitagliptin AUCinf ([1]; ABCB1 C1236T CC+CT (n=72)) | Sitagliptin Cmax ([1]; ABCB1 C1236T CT+TT (n=81)) [ng/mL] | Sitagliptin AUCinf ([1]; ABCB1 C3435T CC (n=49)) | Sitagliptin AUCinf ([1]; ABCB1 C3435T CC+CT (n=91)) | Sitagliptin Cmax ([1]; ABCB1 C3435T CT (n=42)) [ng/mL] | Sitagliptin Cmax ([1]; ABCB1 C3435T CT+TT (n=51)) [ng/mL] | Sitagliptin AUCinf ([1]; ABCB1 C3435T TT (n=9)) | Sitagliptin AUCinf ([1]; ABCB1 G2677T/A AA (n=2)) | Sitagliptin AUCinf ([1]; ABCB1 G2677T/A AT+GA (n=37)) | Sitagliptin Cmax ([1]; ABCB1 G2677T/A AT+GA (n=37)) [ng/mL] | Sitagliptin AUCinf ([1]; ABCB1 G2677T/A AT+GT (n=44)) | Sitagliptin Cmax ([1]; ABCB1 G2677T/A AT+GT (n=44)) [ng/mL] | Sitagliptin AUCinf ([1]; ABCB1 G2677T/A GA (n=20)) | Sitagliptin AUCinf ([1]; ABCB1 G2677T/A GA+GT (n=47)) | Sitagliptin AUCinf ([1]; ABCB1 G2677T/A TT (n=9)) | drug eliminated as unchanged compound in the urine [2] | digoxin concentrations higher in 3435TT homozygous subjects than in CC and CT subjects ([3]; 34 Caucasian subjects) [%] | lower AUC for digoxin in 3435 TT genotype than in CC and CT genotypes ([3]; Japanese study, 114 subjects) [%] | relationship between C3435T SNP and digoxin concentrations ([3]; single digoxin dose)
N[C@@H](CC(=O)N1CCn2c(nnc2C(F)(F)F)C1)Cc1cc(F)c(F)cc1F [Sitagliptin] | 3,504.78 ± 655.77 ng*h/mL | 456.01 ± 123.74 | 3,530.20 ± 669.78 ng*h/mL | 3,484.02 ± 630.25 ng*h/mL | 454.26 ± 136.79 | 457.53 ± 130.73 | 3,528.50 ± 564.05 ng*h/mL | 3,481.41 ng*h/mL | 3,501.79 ± 714.08 ng*h/mL | 457.90 ± 98.21 | 3,475.54 ± 576.82 ng*h/mL | 457.31 ± 142.79 | 3,679.91 ± 852.18 ng*h/mL | 3,628.80 ± 723.63 ng*h/mL | 3,477.17 ± 596.14 ng*h/mL | over 80% |  |  | 
C[C@H]1O[C@@H](O[C@H]2[C@@H](O)C[C@H](O[C@H]3[C@@H](O)C[C@H](O[C@H]4CC[C@@]5(C)[C@H](CC[C@@H]6[C@@H]5C[C@@H](O)[C@]5(C)[C@@H](C7=CC(=O)OC7)CC[C@]65O)C4)O[C@@H]3C)O[C@@H]2C)C[C@H](O)[C@@H]1O [digoxin] |  |  |  |  |  |  |  |  |  |  |  |  |  |  |  |  | 20 | 20 | no relationship
